Measured values taken from ChEMBL document CHEMBL1126613, “Centrally acting serotonergic agents. Synthesis and structure-activity relationships of C-1- or C-3-substituted derivatives of 8-hydroxy-2-(di-n-propylamino)tetralin” (J Med Chem, 1993).
Where “and” joins values, the source holds several entries; their conditions need not be identical. Equal values may be shown once.

Assays:
Mus musculus [1] = experiment: Tested in vivo for the maximum temperature decrease in mouse hypothermia assay.; type: functional
In short: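 CF-1 mice (18-22 g, 4 per dose), dosed sc or orally. Rectal temperature measured before dosing and 20 min after. The mean maximum temperature drop (°F) at 20 min after any dose is recorded as an efficacy index.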

Mus musculus [2] = experiment: In vivo effective dose administered subcutaneously in mouse hypothermia assay.; type: functional; conditions: sc
In short: (§1)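 Charles River CF-1 mice (18-22 g, 4 per dose), housed individually 20 min before testing. Rectal temperature taken before dosing and 20 min after (sc 0.1 mL; oral 0.2 mL by gavage needle). A drop of ≥2 °F counted as positive. Doses started at 30 mg/kg and fell by half-log until 0/4 responded.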

Mus musculus [3] = experiment: In vivo effective dose administered orally in mouse hypothermia assay (approximate ED50).; type: functional; conditions: po; in short: as §1
Felis catus [4] = experiment: Dose on arterial blood pressure (BP) in anesthetized cat; type: functional
In short: (§2)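 Adult cats (2.5-4.0 kg) anesthetized with ketamine 11 mg/kg im, then chloralose 80 mg/kg iv. Femoral artery cannulated for blood pressure, femoral vein for drug. Ventilated, paralyzed with gallamine 4 mg/kg iv, rectal temperature held at 37-38 °C. Cumulative iv doses given at 20-min intervals. Maximum decrease reported following a 1 mg/kg iv dose.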

Felis catus [5] = experiment: Maximum decrease on arterial blood pressure at 1 mg/kg; type: functional; in short: as §2
Rattus norvegicus [6] = species: Rattus norvegicus; experiment: Effect on the synthesis rate of dopamine (DOPA) accumulation at the dose of […] in the rat ventral limbic brain region; type: functional, Limbic system
Felis catus [7] = species: Felis catus; experiment: Dose at which the SND has been reduced to 50% of the pretreatment value; type: functional
In short: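 Adult cats (2.5-4.0 kg), ketamine 11 mg/kg im then chloralose 80 mg/kg iv, ventilated, gallamine-paralyzed, rectal temperature 37-38 °C. Sympathetic nerve discharge quantified by cumulative integration. Cumulative iv doses were given at 20-min intervals. Value is the dose reducing discharge to 50% of pretreatment.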

Rattus norvegicus [8] = species: Rattus norvegicus; experiment: Effect on the synthesis rate of 5 HTP accumulation at the dose of […] in the rat ventral limbic brain region; type: functional, Limbic system
Mus musculus [9] = experiment: Tested in vivo for the effective dose administered orally in mouse hypothermia assay; type: functional; conditions: po; in short: as §1
Rattus norvegicus [10] = experiment: Effect on the synthesis rate of dopamine (DOPA) accumulation at the dose of 100 umol/kg in the rat ventral limbic brain region; type: functional, Limbic system
In short: (§3)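 Male Sprague-Dawley rats dosed sc with drug or vehicle at time zero. NSD 1015 (100 mg/kg ip) given 15 min later to block aromatic decarboxylase. Brain DOPA and 5-HTP measured by electrochemical detection with peak integration. Expressed as percent change from NSD 1015 plus saline controls. Control and test groups N = 6 each, compared by unpaired t test.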

Rattus norvegicus [11] = experiment: Effect on the synthesis rate of 5 HTP accumulation at the dose of 100 umol/kg in the rat ventral limbic brain region; type: functional, Limbic system; in short: as §3
Rattus norvegicus [12] = experiment: Effect on the synthesis rate of 5 HTP accumulation at the dose of 10 umol/kg in the rat ventral limbic brain region; type: functional, Limbic system; in short: as §3
Rattus norvegicus [13] = experiment: Effect on the synthesis rate of dopamine (DOPA) accumulation at the dose of 10 uM/kg in the rat ventral limbic brain region; type: functional, Limbic system; in short: as §3
Rattus norvegicus [14] = experiment: Effect on the synthesis rate of dopamine (DOPA) accumulation at the dose of 3.6 umol/kg in the rat ventral limbic brain region; type: functional, Limbic system; in short: as §3
Rattus norvegicus [15] = experiment: Effect on the synthesis rate of 5 HTP accumulation at the dose of 3.6 umol/kg in the rat ventral limbic brain region; type: functional, Limbic system; in short: as §3
Mus musculus [16] = experiment: Behavioral time in mouse face to face assay at 3.6 umol/kg administered subcutaneously; type: functional
In short: (§4)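 Male CF-1 mice (Charles River, 19-29 g), 8 pairs per dose, dosed sc, ip or orally in 0.25% methylcellulose or 0.1% citric acid; 30 min absorption housed with familiar partner. Pairs from different home cages placed in small litter-floored cage; face-to-face interaction duration scored visually for 3 min. Wilcoxon rank sum (two-tailed) vs daily control, p < 0.05.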

Mus musculus [17] = experiment: Behavioral time in mouse face to face assay at 36 umol/kg administered subcutaneously; type: functional; in short: as §4
Mus musculus [18] = experiment: Behavioral time in mouse face to face assay at 0.4 umol/kg administered subcutaneously; type: functional; in short: as §4
Mus musculus [19] = experiment: Behavioral time in mouse face to face assay at 0 umol/kg administered subcutaneously; type: functional; in short: as §4
Mus musculus [20] = experiment: Behavioral time in mouse face to face assay at 0.3 umol/kg administered perorally; type: functional; in short: as §4
Rattus norvegicus [21] = experiment: Effect on the synthesis rate of dopamine (DOPA) accumulation at the dose of 9.7 umol/kg in the rat ventral limbic brain region; type: functional, Limbic system; in short: as §3
Mus musculus [22] = experiment: Behavioral time in mouse face to face assay at 0 umol/kg administered perorally; type: functional; in short: as §4
Rattus norvegicus [23] = experiment: Effect on the synthesis rate of 5 HTP accumulation at the dose of 9.7 umol/kg in the rat ventral limbic brain region; type: functional, Limbic system; in short: as §3
Felis catus [24] = experiment: Effect on arterial blood pressure (BP) in anesthetized cat; type: functional; in short: as §2
Felis catus [25] = species: Felis catus; experiment: Maximum decrease observed; type: functional; design: unit not given here
Rattus norvegicus [26] = experiment: Effect on the synthesis rate of dopamine (DOPA) accumulation at the dose of 3.4 umol/kg in the rat ventral limbic brain region; type: functional, Limbic system; in short: as §3
Rattus norvegicus [27] = experiment: Effect on the synthesis rate of 5 HTP accumulation at the dose of 3.4 umol/kg in the rat ventral limbic brain region; type: functional, Limbic system; in short: as §3
Mus musculus [28] = experiment: Behavioral time in mouse face to face assay at 3.2 umol/kg administered perorally; type: functional; in short: as §4
Mus musculus [29] = experiment: Behavioral time in mouse isolation-induced aggression assay at 0 umol/kg administered perorally; type: functional
In short: (§5)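 Male CF-1 mice. Residents were isolated singly for at least 1 month; group-housed intruders were kept 4-6/cage. Mice weighed 28-30 g at first test. Residents got drug ip or orally in 0.25% methylcellulose or 0.1% citric acid 30 min before an untreated intruder was introduced. Latency to fighting was recorded, capped at 600 s. Dosing was blind, 6/group (vehicle n = 12), Wilcoxon rank sum.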

Mus musculus [30] = experiment: Behavioral time in mouse isolation-induced aggression assay at 32.5 umol/kg administered perorally; type: functional; in short: as §5
Rattus norvegicus [31] = experiment: Effect on the synthesis rate of 5 HTP accumulation at the dose of 3.2 umol/kg in the rat ventral limbic brain region; type: functional, Limbic system; in short: as §3
Mus musculus [32] = experiment: Behavioral time in mouse face to face assay at 32.5 umol/kg administered perorally; type: functional; in short: as §4
Rattus norvegicus [33] = experiment: Effect on the synthesis rate of dopamine (DOPA) accumulation at the dose of 3.2 umol/kg in the rat ventral limbic brain region; type: functional, Limbic system; in short: as §3
Mus musculus [34] = experiment: Behavioral time in mouse isolation-induced aggression assay at 9.7 umol/kg administered perorally; type: functional; in short: as §5
Mus musculus [35] = experiment: Behavioral time in mouse isolation-induced aggression assay at 10 umol/kg administered intraperitoneally; type: functional; in short: as §5
Mus musculus [36] = experiment: Behavioral time in mouse isolation-induced aggression assay at 34 umol/kg administered intraperitoneally; type: functional; in short: as §5
Mus musculus [37] = experiment: Behavioral time in mouse isolation-induced aggression assay at 3.4 umol/kg administered intraperitoneally; type: functional; in short: as §5
Mus musculus [38] = experiment: Behavioral time in mouse face to face assay at 34 umol/kg administered subcutaneously; type: functional; in short: as §4
Mus musculus [39] = experiment: Behavioral time in mouse face to face assay at 0.3 umol/kg administered subcutaneously; type: functional; in short: as §4
Mus musculus [40] = experiment: Behavioral time in mouse face to face assay at 3.4 umol/kg administered subcutaneously; type: functional; in short: as §4

SMILES | TMP.decrease (Mus musculus [1]) | ED50 (Mus musculus [2]) | Max decrease (Felis catus [5]) | ED50 (Felis catus [7]) | ED50 (Mus musculus [9]) | Max decrease (Felis catus [25]) | BP (Felis catus [4]) | other results
C=CCN[C@@H]1CCc2cccc(OC)c2[C@H]1CC1CC1 (relative stereo) | 6.2 degrees F | 24 µmol/kg | – | – | – | – | – | ED50 (Mus musculus [3]): > 97 µmol/kg
CCC[C@H]1c2c(cccc2OC)CC[C@H]1N(CCC)CCC | 2.8 degrees F | 51 µmol/kg | 87 | > 2.94 µmol/kg | – | – | – | Max decrease (Felis catus [4]): 137; Change (Rattus norvegicus [6]): -14%; Change (Rattus norvegicus [8]): -3.9%
CCC[C@H]1c2c(O)cccc2CC[C@H]1N(CCC)CCC | 6.9 degrees F | 9.5 µmol/kg | – | – | > 92 µmol/kg | – | – | –
C=CC[C@H]1c2cccc(OC)c2CC[C@H]1NCCC | – | – | – | – | – | – | – | Change (Rattus norvegicus [10]): -24%; Change (Rattus norvegicus [11]): -36%; Change (Rattus norvegicus [12]): 17%; Change (Rattus norvegicus [13]): 35%
C=CCN[C@@H]1CCc2cccc(O)c2[C@@H]1CC=C | – | 1.1 µmol/kg | – | – | > 107 µmol/kg | – | – | Change (Rattus norvegicus [14]): 38%; Change (Rattus norvegicus [15]): -48%; Time (Mus musculus [16]): 0.5 s; Time (Mus musculus [17]): 2.6 s; Time (Mus musculus [18]): 0.8 s; Time (Mus musculus [19]): 0.8 s
CCCN[C@@H]1CCc2cccc(OC)c2[C@H]1CC1CC1 | – | 13 µmol/kg | – | – | 99 µmol/kg | – | – | Time (Mus musculus [20]): 1.5 s; Change (Rattus norvegicus [21]): 18.7%; Time (Mus musculus [22]): 2 s and 5 s; Change (Rattus norvegicus [23]): -43.7%
C=CC[C@@H]1c2c(cccc2OC)CC[C@H]1NCC1CC1 (relative stereo) | 11.5 degrees F | 10 µmol/kg | 46 | 0.81 µmol/kg | > 97 µmol/kg | 21 | – | BP (Felis catus [24]): 65%
C=CC[C@H]1c2c(cccc2OC)CC[C@H]1NCCC | 7.6 degrees F and 6 degrees F | 3.4 µmol/kg | 57 | 0.27 µmol/kg | 78 µmol/kg | 10 | 85% | Change (Rattus norvegicus [26]): 2.2%; Change (Rattus norvegicus [27]): -50%
C=CCN(CCC)[C@@H]1CCc2cccc(OC)c2C1=C | 3.6 degrees F | > 97 µmol/kg | 51 | 0.91 µmol/kg | – | 20 | 59% | Time (Mus musculus [28]): 1.9 s; Time (Mus musculus [20]): 1.9 s; Time (Mus musculus [29]): 56 s; Time (Mus musculus [30]): 416 s; Change (Rattus norvegicus [31]): -52%; Time (Mus musculus [32]): 2.5 s; Change (Rattus norvegicus [33]): -36%; Time (Mus musculus [22]): 0.7 s; Time (Mus musculus [34]): 61 s
C=CCN[C@@H]1CCc2cccc(OC)c2[C@@H]1CC1CC1 | 7.1 degrees F | 32 µmol/kg | – | – | – | – | – | –
C=CCN[C@@H]1CCc2cccc(OC)c2[C@H]1CC=C (relative stereo) | 11.5 degrees F and 6.6 degrees F | 5.9 µmol/kg | 45 | 1.19 µmol/kg | 79 µmol/kg | 10 | 59% | –
C=CC[C@H]1c2c(cccc2OC)CC[C@H]1NCC1CC1 | – | 18 µmol/kg | 58 | 0.27 µmol/kg | 134 µmol/kg | 10 | 65% | –
COc1cccc2c1[C@H](CC1CC1)[C@H](NCC1CC1)CC2 | 6.8 degrees F | 23 µmol/kg | – | – | – | – | – | ED50 (Mus musculus [3]): > 93 µmol/kg
C=CCN[C@@H]1CCc2cccc(OC)c2[C@@H]1CO | – | 1.4 µmol/kg | 48 | 0.09 µmol/kg | > 106 µmol/kg | 5 | 82% | –
CCCN[C@@H]1CCc2cccc(OC)c2[C@@H]1CCC | 6.5 degrees F | 14 µmol/kg | – | – | > 101 µmol/kg | – | – | –
C=CC[C@H]1c2c(cccc2OC)CC[C@H]1N(CCC)CCC | – | > 89 µmol/kg | – | – | – | – | – | –
C=CCN[C@@H]1CCc2cccc(OC)c2[C@@H]1CC=C | 9.8 degrees F and 6.6 degrees F | 7.9 µmol/kg | 58 | 0.54 µmol/kg | 44 µmol/kg | 18 | 70% | Time (Mus musculus [35]): 130 s; Change (Rattus norvegicus [26]): -21%; Time (Mus musculus [36]): 290 s; Time (Mus musculus [37]): 45 s; Time (Mus musculus [38]): 4.3 s; Change (Rattus norvegicus [27]): -60%; Time (Mus musculus [39]): 0.9 s; Time (Mus musculus [19]): 1.1 s; Time (Mus musculus [40]): 1.4 s
